Measurements reported in ChEMBL document CHEMBL1138298, “Synthesis and evaluation of 7H-8,9-dihydropyrano[2,3-c]imidazo[1,2-a]pyridines as potassium-competitive acid blockers” (J Med Chem, 2007).
The source made the active and inactive calls. The rule behind the calls is not given here.

Assays:
[1] = (§1) Inhibition of H+/K+ ATPase in hog gastric mucosa; format: tissue-based, Sus scrofa
Method in brief: (§2)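 Hog gastric mucosa H+/K+-ATPase (0.5-1 µg/100 µL, with nigericin 1:1) in 4 mM Pipes/8 mM Tris pH 7.4, 0.25 M sucrose, 1 mM MgCl2, stimulated by 1 mM KCl. Compound 1e-4 to 1e-9 M final from DMSO stocks. Started with 1 mM Na-ATP, 30 min room temperature. Phosphate read by malachite green at 680 nm after 15 min.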

Gastric gland = test: Inhibition of acid secretion in rabbit intact gastric glands assessed as […] accumulation; format: functional, tissue-based; details: Oryctolagus cuniculus
Method in brief: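 Isolated gastric glands in Krebs-Henseleit with 2 mg/mL rabbit serum albumin and 2 mg/mL glucose. Incubated 30 min at 37 °C, shaking, with 0.125 µM 14C-aminopyrine at pH 7.4, stimulated by 1 mM dibutyryl cAMP, inhibitor 3 nM-100 µM. Stopped by centrifugation. Accumulation taken from pellet/supernatant radioactivity ratio. IC50 from fitted inhibition equation.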

Rattus norvegicus [2] = test: Inhibition of pentagastrin-stimulated acid secretion in perfused Ghosh Schild rat stomach at 0.3 umol/kg, intraduodenal; format: functional; parameters: scale not given: the % may be the effect or the level left
Method in brief: (§3)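 Anaesthetised rat with perfused stomach: 37 °C saline at 0.5 mL/min. Effluent titrated to pH 7 with 0.01 N NaOH in 15-min fractions. Secretion driven by continuous iv pentagastrin, 1 µg/kg (1.65 mL/h). Compound given intraduodenally in 2.5 mL/kg volume 60 min after infusion start. Body temperature held at 37.8-38 °C.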

Rattus norvegicus [3] = test: Inhibition of pentagastrin-stimulated acid secretion in perfused Ghosh Schild rat stomach at 3 umol/kg, intraduodenal; format: functional; parameters: scale not given: the % may be the effect or the level left; method in brief: as §3
Sus scrofa = species: Sus scrofa; test: as §1; format: tissue-based; method in brief: as §2
Rattus norvegicus [4] = test: Inhibition of pentagastrin-stimulated acid secretion in perfused Ghosh Schild rat stomach at 1 umol/kg, intraduodenal; format: functional; parameters: scale not given: the % may be the effect or the level left; method in brief: as §3
[5] = Dissociation constant, pKa of the compound; format: physicochemical
Method in brief: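 Potentiometric cosolvent titration in 0.15 mol/L KCl, pH 2.0-11.0, 25 °C, methanol as cosolvent in varying portions; titrants 0.5 mol/L KOH and HCl.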

[6] = Distribution coefficient, log D of the compound; format: physicochemical; details: octanol/water
Method in brief: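 Distribution between 1-octanol and aqueous KCl measured by potentiometric titration over pH 2.0-11.0 at 25 °C.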

Structure (SMILES)	pIC50 [1]	IC50 (Gastric gland)	Activity (Rattus norvegicus [2])	Activity (Rattus norvegicus [3])	Activity (Gastric gland)	Activity (Sus scrofa)	Activity (Rattus norvegicus [4])	pKa [5]	logD [6]
CNC(=O)c1cn2c(C)c(C)nc2c2c1CC[C@@H](c1ccccc1)O2	6.3	2000 nM	62%						
Cc1nc2c3c(c(C(=O)N(C)C)cn2c1C)CC[C@H](c1ccccc1)O3	5.4	2510 nM		36%					
CNC(=O)c1cn2c(C)c(C)nc2c2c1CC[C@H](c1ccccc1)O2	4.4	5010 nM		38%					
Cc1nc2c3c(c(C(=O)N4CCCC4)cn2c1C)CC[C@H](c1ccccc1)O3	4.5	2510 nM		27%					
Cc1nc2c3c(c(C(=O)NC4CC4)cn2c1C)CC[C@H](c1ccccc1)O3	5.1	2000 nM		40%					
Cc1nc2c3c(c(C(=O)N4CCC4)cn2c1C)CC[C@H](c1ccccc1)O3	5.1	1580 nM		37%					
CC(=O)c1c(C)nc2c3c(c(C(=O)N(C)C)cn12)CC[C@H](c1ccccc1)O3	< 4			31%	inactive				
Cc1nc2c3c(c(C(=O)N(C)C)cn2c1C(=O)N(C)C)CCC(c1ccccc1)O3 (racemic)						inactive	26%	4.51	1.69
COCCNC(=O)c1c(C)nc2c3c(c(C(=O)N(C)C)cn12)CCC(c1ccccc1)O3 (racemic)						inactive	54%	4.38	1.95
Cc1nc2c3c(c(C(=O)N4CC(O)C4)cn2c1C)CCC(c1ccccc1)O3 (racemic)	5.9	63100 nM		54%				6.63	2.19
Cc1nc2c3c(c(C(=O)NS(C)(=O)=O)cn2c1C)CCC(c1ccccc1)O3 (racemic)	4.2			38%	inactive			2.5	1.9
Cc1nc2c3c(c(C(=O)O)cn2c1C)CCC(c1ccccc1)O3 (racemic)	5.2	25100 nM		15%				2.65	0.7
